From ChEMBL document CHEMBL1156459, “Discovery of a small molecule antagonist of the parathyroid hormone receptor by using an N-terminal parathyroid hormone peptide probe” (Proc Natl Acad Sci U S A, 2007)
Square brackets hold non-standard residues; d marks the D form. Peptide text beside a SMILES is read from it. Nle = CCCC[C@H](N)C(=O)O; Aib = CC(C)(N)C(=O)O

Tests used:
[1] = molecular target: T1, Parathyroid hormone/parathyroid hormone-related peptide receptor (Rattus norvegicus, UniProt P25961); assay: Activity at rat PTH/PTH-related peptide receptor expressed in rat UMR106 cells assessed as cAMP formation; assay type: functional, cell-based
T1 sequence (P25961 whole entry): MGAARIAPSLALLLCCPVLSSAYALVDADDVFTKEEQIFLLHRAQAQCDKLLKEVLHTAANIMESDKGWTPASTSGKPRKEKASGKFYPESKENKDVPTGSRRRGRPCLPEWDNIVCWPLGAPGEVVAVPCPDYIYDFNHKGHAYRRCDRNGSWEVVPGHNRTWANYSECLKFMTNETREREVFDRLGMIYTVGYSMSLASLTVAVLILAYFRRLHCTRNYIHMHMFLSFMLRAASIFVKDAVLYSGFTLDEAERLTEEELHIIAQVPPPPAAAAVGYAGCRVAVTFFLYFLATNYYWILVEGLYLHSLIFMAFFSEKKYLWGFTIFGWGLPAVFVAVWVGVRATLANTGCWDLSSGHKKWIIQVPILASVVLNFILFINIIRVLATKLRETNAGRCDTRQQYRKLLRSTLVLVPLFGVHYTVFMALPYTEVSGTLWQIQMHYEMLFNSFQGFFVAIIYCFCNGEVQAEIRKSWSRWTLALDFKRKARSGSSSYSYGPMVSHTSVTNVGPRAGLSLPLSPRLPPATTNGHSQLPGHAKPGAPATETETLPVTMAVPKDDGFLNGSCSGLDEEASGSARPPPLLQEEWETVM
How it was run: (§1)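 Nonconfluent cells grown at 37°C in DMEM with 10% FBS, refed 12–24 h before assay. Rinsed with warm PBS, detached with prewarmed EDTA (37°C, 5–10 min), spun at 300 × g for 5 min. Resuspended in HBSS/5 mM Hepes/0.1% BSA/0.5 mM IBMX, pH 7.4. cAMP read by AlphaScreen.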

[2] = Effect on c-fos gene expression in rat UMR106 cells after 2 hrs by microarray analysis relative to control; assay type: functional
How it was run: (§2)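 Rat UMR106 cells grown to confluency in DMEM/10% FBS, then moved to 0.1% FBS medium 24 h before treatment. Peptides (100 nM) were added to the medium for 2 or 8 h. Microarray profiling covered 8,799 reporters, with changes called at P < 0.01. Values are fold-change versus untreated control.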

[3] = Increase in trabecular bone mineral density in ovariectomized rat at 0.2 mg/kg, sc; assay type: functional, Trabecula; details: route subcutaneous
[4] = Effect on Pthr1 gene expression in rat UMR106 cells after 2 hrs by microarray analysis relative to control; assay type: functional; how it was run: as §2
[5] = Stimulation of osteoclast-mediated bone resorption in fetal Sprague-Dawley rat radii/ulnae assessed as [45Ca]release measured on day 5; assay type: functional; details: 120 h
How it was run: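 Fetal rat radii/ulnae prelabelled with 45Ca in utero, dissected and cultured. 45Ca released into the culture medium measured as the osteoclast-mediated resorption read-out.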

[6] = Effect on Pde4b gene expression in rat UMR106 cells after 8 hrs by microarray analysis relative to control; assay type: functional; how it was run: as §2
[7] = Effect on Pde4b gene expression in rat UMR106 cells after 2 hrs by microarray analysis relative to control; assay type: functional; how it was run: as §2
[8] = Effect on Crem gene expression in rat UMR106 cells after 2 hrs by microarray analysis relative to control; assay type: functional; how it was run: as §2
[9] = Effect on c-fos gene expression in rat UMR106 cells after 2 hrs by real time PCR method relative to control; assay type: functional
How it was run: (§3)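 Confluent UMR106 cells were serum-starved (0.1% FBS, 24 h) and then given peptide in the medium for 2 h. Transcripts were quantified by TaqMan real-time RT-PCR, with relative expression levels set from a serial-dilution standard. Expression is reported as change versus untreated control.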

[10] = molecular target: T2, Parathyroid hormone/parathyroid hormone-related peptide receptor (Homo sapiens, UniProt Q03431); assay: Binding affinity to PTH/PTH-related peptide receptor expressed in HKRK-B28 cells; assay type: cell-based
T2 sequence (Q03431 whole entry): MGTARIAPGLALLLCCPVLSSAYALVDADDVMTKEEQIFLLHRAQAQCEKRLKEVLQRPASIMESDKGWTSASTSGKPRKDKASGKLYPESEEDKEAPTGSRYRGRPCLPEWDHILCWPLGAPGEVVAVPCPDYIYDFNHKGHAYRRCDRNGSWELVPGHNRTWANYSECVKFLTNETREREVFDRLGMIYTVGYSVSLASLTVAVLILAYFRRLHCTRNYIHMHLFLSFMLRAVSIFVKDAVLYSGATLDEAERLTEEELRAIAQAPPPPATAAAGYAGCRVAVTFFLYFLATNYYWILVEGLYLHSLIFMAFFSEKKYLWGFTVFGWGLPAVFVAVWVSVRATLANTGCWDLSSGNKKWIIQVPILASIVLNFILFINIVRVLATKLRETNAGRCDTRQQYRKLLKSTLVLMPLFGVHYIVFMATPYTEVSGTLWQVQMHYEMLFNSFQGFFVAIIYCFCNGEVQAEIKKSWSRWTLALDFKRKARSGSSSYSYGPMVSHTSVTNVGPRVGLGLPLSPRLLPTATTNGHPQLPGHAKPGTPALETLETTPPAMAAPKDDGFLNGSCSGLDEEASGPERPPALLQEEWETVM
How it was run: (§4)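 Whole HKRK-B28 cells plated at 30,000/well and incubated overnight at 37°C, 5% CO2. Incubated 3 h at room temperature, washed three times, bound radioactivity counted by scintillation.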

[11] = Effect on Pde4b gene expression in rat UMR106 cells after 2 hrs by real time PCR method relative to control; assay type: functional; how it was run: as §3
[12] = Effect on Ptpn16 gene expression in rat UMR106 cells after 2 hrs by real time PCR method relative to control; assay type: functional; how it was run: as §3
[13] = Effect on Crem gene expression in rat UMR106 cells after 2 hrs by real time PCR method relative to control; assay type: functional; how it was run: as §3
[14] = Effect on Ptpn16 gene expression in rat UMR106 cells after 2 hrs by microarray analysis relative to control; assay type: functional; how it was run: as §2
[15] = Effect on IL18 gene expression in rat UMR106 cells after 8 hrs by microarray analysis relative to control; assay type: functional; how it was run: as §2
[16] = molecular target: T2, Parathyroid hormone/parathyroid hormone-related peptide receptor; assay: Activity at human PTH/PTH-related peptide receptor expressed in SAOS2 cells assessed as cAMP formation; assay type: functional, cell-based, SAOS-2; how it was run: as §1
[17] = molecular target: T2, Parathyroid hormone/parathyroid hormone-related peptide receptor; assay: Displacement of [125I]DPC-AJ1951 from PTH/PTH-related peptide receptor expressed in HKRK-B28 cells; assay type: cell-based; how it was run: as §4
[18] = Stimulation of cell proliferation in neonatal CD1 mouse calivaria assessed as increase in [3H]thymidine incorporation; assay type: functional
[19] = Stability in rat whole blood assessed as half life; assay type: ADME, tissue-based
How it was run: (§5)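 Peptide incubated at 37°C in rat plasma or rat whole blood; half-life determined.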

[20] = Effect on IL18 gene expression in rat UMR106 cells after 2 hrs by real time PCR method relative to control; assay type: functional; how it was run: as §3
[21] = Stability in rat plasma assessed as half life; assay type: ADME, cell-free; how it was run: as §5
[22] = tested on: Rattus norvegicus; assay: Increase in cAMP level in ovariectomized rat plasma after 30 mins at 1 mg/kg, sc relative to control; assay type: functional; details: route subcutaneous
[23] = molecular target: T2, Parathyroid hormone/parathyroid hormone-related peptide receptor; assay: Activity at human PTH/PTH-related peptide receptor expressed in HEK293 cells assessed as induction of luciferase activity by CRE-luciferase reporter assay; assay type: functional, cell-based
[24] = Effect on Ptpn16 gene expression in rat UMR106 cells after 8 hrs by microarray analysis relative to control; assay type: functional; how it was run: as §2
[25] = Effect on Pthr1 gene expression in rat UMR106 cells after 2 hrs by real time PCR method relative to control; assay type: functional; how it was run: as §3
[26] = Decrease in collagen synthesis in neonatal CD1 mouse calivaria bone assessed as [3H]proline incorporation; assay type: functional
[27] = Effect on Bmp3 gene expression in rat UMR106 cells after 8 hrs by microarray analysis relative to control; assay type: functional; how it was run: as §2
[28] = Effect on Pthr1 gene expression in rat UMR106 cells after 8 hrs by microarray analysis relative to control; assay type: functional; how it was run: as §2
[29] = Effect on Bmp3 gene expression in rat UMR106 cells after 2 hrs by real time PCR method relative to control; assay type: functional; how it was run: as §3
[30] = molecular target: T2, Parathyroid hormone/parathyroid hormone-related peptide receptor; assay: Activity at human PTH/PTH-related peptide receptor expressed in HEK293 cells assessed as induction of intracellular calcium mobilization; assay type: functional, cell-based
[31] = molecular target: T2, Parathyroid hormone/parathyroid hormone-related peptide receptor; assay: Displacement of [125I]DPC-AJ1951 from PTH/PTH-related peptide receptor expressed in HKRK-B28 cells in presence of SW106; assay type: cell-based; how it was run: as §4
[32] = Effect on c-fos gene expression in rat UMR106 cells after 8 hrs by microarray analysis relative to control; assay type: functional; how it was run: as §2

Structure (SMILES): CCCC[C@H](NC(=O)[C@H](CC(C)C)NC(=O)[C@H](CCC(N)=O)NC(=O)[C@@H](NC(=O)[C@H](CCC(=O)O)NC(=O)C(C)(C)NC(=O)[C@@H](NC(=O)C(C)(C)N)C(C)C)[C@@H](C)CC)C(=O)N[C@@H](Cc1cnc[nH]1)C(=O)N[C@@H](CCC(N)=O)C(=O)N[C@@H](CCCNC(=N)N)C(=O)N[C@@H](C)C(=O)N[C@@H](CCCCN)C(=O)N[C@@H](Cc1ccc(O)cc1)C(N)=O (H-[Aib]V[Aib]EIQL[Nle]HQRAKY-NH2)
- EC50 [1]: 1.1 nM
- fold change (FC) [2]: 48
- Activity [3]: 21%
- fold change (FC) [4]: -2
- EC50 [5]: 30 nM
- fold change (FC) [6]: 9
- fold change (FC) [7]: 11
- fold change (FC) [8]: 13
- fold change (FC) [9]: 66
- Kd [10]: 21.6 nM
- fold change (FC) [11]: 4
- fold change (FC) [12]: 15
- fold change (FC) [13]: 5
- fold change (FC) [14]: 9
- fold change (FC) [15]: 18
- EC50 [16]: 2.2 nM
- IC50 [17]: 6.87 nM
- EC50 [18]: 6 nM
- half-life [19]: 15 min
- fold change (FC) [20]: 6
- half-life [21]: 20 min
- Activity [22]: 150%
- EC50 [23]: 0.15 nM
- fold change (FC) [24]: 6
- fold change (FC) [25]: -2
- EC50 [26]: 0.2 nM
- fold change (FC) [27]: 4
- fold change (FC) [28]: 3
- fold change (FC) [29]: 14
- EC50 [30]: 26 nM
- IC50 [31]: 55.4 nM
- fold change (FC) [32]: 11
